This is an account of results in ChEMBL document CHEMBL1133683, “beta-Turned dipeptoids as potent and selective CCK(1) receptor antagonists” (J Med Chem, 2000).

One may read the IC50 as the concentration needed to halve the response being measured. A low value points to higher potency.

In assay [1] the target is T1, Gastrin/cholecystokinin type B receptor (Rattus norvegicus, UniProt P30553).
T1 sequence (P30553 whole entry): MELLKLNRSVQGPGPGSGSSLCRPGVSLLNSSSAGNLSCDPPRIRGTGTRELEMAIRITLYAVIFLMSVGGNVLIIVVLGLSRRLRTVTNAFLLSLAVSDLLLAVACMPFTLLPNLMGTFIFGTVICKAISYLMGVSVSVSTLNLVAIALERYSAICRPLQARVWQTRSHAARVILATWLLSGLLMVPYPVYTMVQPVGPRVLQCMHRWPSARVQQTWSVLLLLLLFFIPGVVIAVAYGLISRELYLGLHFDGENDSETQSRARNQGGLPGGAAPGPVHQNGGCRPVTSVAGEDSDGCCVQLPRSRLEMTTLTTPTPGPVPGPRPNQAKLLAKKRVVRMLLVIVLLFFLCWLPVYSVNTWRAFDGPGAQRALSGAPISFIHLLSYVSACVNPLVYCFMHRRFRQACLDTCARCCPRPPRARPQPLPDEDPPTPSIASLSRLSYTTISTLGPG
As to the kind of experiment: In vitro inhibition of [3H]propionyl-CCK-8 binding to rat cerebral cortex membranes at Cholecystokinin type B receptor. The format is cell membranes, Membrane. The gist of the method: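 Rat cerebral cortex homogenized in 50 mM Tris-HCl pH 7.4 with 5 mM MgCl2 and spun twice (100000g, 35 min, 4 °C). Membranes (0.45 mg protein/tube) incubated with 1 nM [3H]pCCK-8 in the same buffer plus bacitracin 0.2 mg/mL, 60 min at 25 °C. Nonspecific binding defined with 1 μM CCK-8. Seven test concentrations in duplicate, at least three experiments, mean ± SEM.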

The target in assay [2] is T2, Cholecystokinin receptor type A (Rattus norvegicus, UniProt P30551).
T2 sequence (P30551 whole entry): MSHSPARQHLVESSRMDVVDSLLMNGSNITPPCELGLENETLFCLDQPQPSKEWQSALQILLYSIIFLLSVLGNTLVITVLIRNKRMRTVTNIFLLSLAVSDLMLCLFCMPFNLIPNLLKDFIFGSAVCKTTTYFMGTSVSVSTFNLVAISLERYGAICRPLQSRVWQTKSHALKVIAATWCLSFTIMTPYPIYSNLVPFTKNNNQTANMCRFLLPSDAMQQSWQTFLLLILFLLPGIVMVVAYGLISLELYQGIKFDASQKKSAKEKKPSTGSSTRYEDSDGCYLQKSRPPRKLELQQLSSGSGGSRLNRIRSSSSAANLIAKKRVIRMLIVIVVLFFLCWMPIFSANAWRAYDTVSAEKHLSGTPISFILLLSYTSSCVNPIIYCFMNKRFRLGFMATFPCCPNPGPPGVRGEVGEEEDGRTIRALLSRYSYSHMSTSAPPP
Briefly: In vitro inhibition of [3H]propionyl-CCK-8 binding to rat pancreatic membranes at Cholecystokinin type A receptor. The format is cell membranes, Membrane. A digest of the protocol:
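Rat pancreas homogenized in Pipes-HCl pH 6.5 with 30 mM MgCl2 and spun twice (50000g, 10 min, 4 °C). Membranes (0.2 mg protein/tube) incubated with 0.5 nM [3H]pCCK-8 in the same buffer plus bacitracin and soybean trypsin inhibitor (0.2 mg/mL each), 120 min at 25 °C. Nonspecific binding defined with 1 μM CCK-8. Seven concentrations in duplicate, ≥3 experiments, mean ± SEM.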

The species entered for a further assay is Rattus norvegicus. As to the kind of experiment: Inhibition of CCK-8-stimulated amylase release from pancreatic acinar cells. The format is functional, cell-based. The gist of the method: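 Pancreatic acini prepared by collagenase digestion (70 U/mL, three 10-min incubations at 37 °C under O2). Acini incubated 30 min at 37 °C under pure O2 with agitation. Amylase release was stimulated by 0.1 nM CCK-8 and expressed as percent of acinar amylase released. Percent inhibition was calculated across increasing drug concentrations, and IC50 is given with a range.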

With `O=C(O)C[C@@H](Cc1ccccc1)NC(=O)[C@@H]1Cc2c([nH]c3ccccc23)[C@H]2C[C@H](NC(=O)OCc3ccccc3)C(=O)N21`, in assay [1], the IC50 turned out to be 2700 nM.
Take `NC(=O)[C@H](Cc1ccccc1)NC(=O)[C@@H]1Cc2c([nH]c3ccccc23)[C@H]2C[C@H](NC(=O)OCc3ccccc3)C(=O)N21`: the values for the IC50 in assay [2] and in assay [1] were > 1000 nM and > 10000 nM, respectively.
As for `O=C(N[C@@H]1C[C@H]2c3[nH]c4ccccc4c3C[C@H](C(=O)N[C@@H](Cc3ccccc3)C(=O)O)N2C1=O)OCc1ccccc1`, the IC50 in the assay filed under Rattus norvegicus stood at 1.2 nM; in assay [2], 1.73 nM; in assay [1], 202 nM.
In the assay filed under Rattus norvegicus, `CN1C(=O)[C@@H](NC(=O)c2cc3ccccc3[nH]2)N=C(c2ccccc2)c2ccccc21` [DEVAZEPIDE] came in with an IC50 of 2.5 nM.
Regarding `COC(=O)[C@H](Cc1ccccc1)NC(=O)[C@H]1Cc2c([nH]c3ccccc23)[C@@H]2C[C@@H](NC(=O)OCc3ccccc3)C(=O)N12`, the IC50 in assay [2] was determined as 450 nM; in assay [1] it was 5630 nM.
The like results for `COC(=O)C[C@@H](Cc1ccccc1)NC(=O)[C@H]1Cc2c([nH]c3ccccc23)[C@@H]2C[C@@H](NC(=O)OCc3ccccc3)C(=O)N12` were, in that order, > 1000 nM and 4910 nM.
Regarding `O=C(N[C@@H]1C[C@H]2c3[nH]c4ccccc4c3C[C@H](C(=O)N[C@H](Cc3ccccc3)C(=O)O)N2C1=O)OCc1ccccc1`, the IC50 was > 1000 nM in assay [2] and 3720 nM in assay [1].
The like results for `COC(=O)C[C@H](Cc1ccccc1)NC(=O)[C@H]1Cc2c([nH]c3ccccc23)[C@@H]2C[C@@H](NC(=O)OCc3ccccc3)C(=O)N12` were, in that order, > 1000 nM and > 10000 nM.
The like results for `COC(=O)[C@H](Cc1ccccc1)NC(=O)[C@@H]1Cc2c([nH]c3ccccc23)[C@H]2C[C@H](NC(=O)OCc3ccccc3)C(=O)N21` were, in that order, 47.5 nM and > 10000 nM.
In the case of `O=C(N[C@H]1C[C@@H]2c3[nH]c4ccccc4c3C[C@@H](C(=O)N[C@H](Cc3ccccc3)C(=O)O)N2C1=O)OCc1ccccc1`, the half-inhibitory concentration (IC50) in assay [2] was 54.6 nM; in assay [1], > 10000 nM.
The like results for `O=C(O)C[C@@H](Cc1ccccc1)NC(=O)[C@H]1Cc2c([nH]c3ccccc23)[C@@H]2C[C@@H](NC(=O)OCc3ccccc3)C(=O)N12` were, in that order, > 1000 nM and > 10000 nM.
For the compound `NC(=O)[C@@H](Cc1ccccc1)NC(=O)[C@@H]1Cc2c([nH]c3ccccc23)[C@H]2C[C@H](NC(=O)OCc3ccccc3)C(=O)N21`, the IC50 in assay [2] is > 1000 nM; in assay [1], > 10000 nM.
`COC(=O)[C@@H](Cc1ccccc1)NC(=O)[C@H]1Cc2c([nH]c3ccccc23)[C@@H]2C[C@@H](NC(=O)OCc3ccccc3)C(=O)N12`: the figures for the IC50 in assay [2] and in assay [1] were > 1000 nM and > 10000 nM, respectively.
Take `O=C(O)C[C@H](Cc1ccccc1)NC(=O)[C@@H]1Cc2c([nH]c3ccccc23)[C@H]2C[C@H](NC(=O)OCc3ccccc3)C(=O)N21`: in assay [1], the 50% inhibitory concentration (IC50) is > 10000 nM.
For `O=C(O)C[C@H](Cc1ccccc1)NC(=O)[C@H]1Cc2c([nH]c3ccccc23)[C@@H]2C[C@@H](NC(=O)OCc3ccccc3)C(=O)N12`, the values for the IC50 in assay [2] and in assay [1] were 97.8 nM and > 10000 nM, respectively.
For `O=C(N[C@H]1C[C@@H]2c3[nH]c4ccccc4c3C[C@@H](C(=O)N[C@@H](Cc3ccccc3)C(=O)O)N2C1=O)OCc1ccccc1`, the figures for the IC50 (in the assay filed under Rattus norvegicus; in assay [2]; in assay [1]) were 6 nM, 4.7 nM and > 10000 nM, respectively.
Consider `COC(=O)[C@@H](Cc1ccccc1)NC(=O)[C@@H]1Cc2c([nH]c3ccccc23)[C@H]2C[C@H](NC(=O)OCc3ccccc3)C(=O)N21`, for which the values for the IC50 in assay [2] and in assay [1] were > 1000 nM and > 10000 nM, respectively.
